Screening results deposited in PubChem by several laboratories.
Hits are enriched below; roughly 4.3% of the tested compounds scored in any of these assays.
TAAR1 agonist: human TAAR1 agonism; CHO RD-HGA16 TAAR1, Fluo-8 calcium fluorescence; vehicle wells 0%, saturating PEA agonist 100%; activation, % at 3 µM; 360,000 tested, 0.99% active; AID 624467;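 active = activation above the mean activation of all test compounds in the run plus 3 SD, cut at about 38% in these data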
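System: CHO-derived RD-HGA16 cells with stable Gα16 and human TAAR1. Times: 17-24 h plating, Fluo-8 75 min 37 °C, 30 min RT. Measured by: calcium-sensitive Fluo-8 signal, excitation 470-495, emission 515-575 nm. Read-out basis: % activation relative to PEA EC100 response. Control set: DMSO and PEA EC100. Repeats: no replicates (n 1).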
B2AR ag: human beta-2 adrenergic receptor agonism by FAP | response, % (concentration not given with the values) | 340,000 tested, 0.43% active | P07550 | Am2.2-beta2AR cells, FAP receptor internalization, flow cytometry;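 active = response above a set limit, near 3 SD of response in nonfluorescent compounds, cut at about 42% in these data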
MC4R antag cAMP: antagonists of human melanocortin 4 receptor (MC4R) | P32245 | MC4R-expressing cells, MTII-stimulated cAMP, LANCE TR-FRET | inhibition, % at 6.5 µM | 360,000 tested, 0.48% active | AID 540295;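 active = inhibition above its plate's cutoff, the mean of tested wells on that plate plus 3 SD, cut at about 29% in these data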;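 also: 0% = Melanotan II alone and 100% = Melanotan II plus saturating MCL0020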
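System: U2OS-MC4R stable cell line; Technique: Eu-cAMP/anti-cAMP TR-FRET, emission 671 nm; Repeats: single well per compound; Also added: Melanotan II; Dosing: one concentration, 6.5 µM nominal; Schedule: 30-min compound, 1-h challenge, 1-h detection, room temperature.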
m5-HT2A agonist: mouse HTR2A agonism via beta-arrestin recruitment; AID 624169; 360,000 tested, 0.66% active; P35363; activation, % at 7.6 µM; CHO-K1 mHTR2A beta-arrestin complementation, luminescence; percent of 30 µM serotonin response;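 active = activation above a run cutoff, the mean activation of all tested compounds plus 3 SD, cut at about 14% in these data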;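 also: 0% = plate median of compound wells and 100% = 30 µM serotonin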
Target sequence (P35363 whole entry, looked up): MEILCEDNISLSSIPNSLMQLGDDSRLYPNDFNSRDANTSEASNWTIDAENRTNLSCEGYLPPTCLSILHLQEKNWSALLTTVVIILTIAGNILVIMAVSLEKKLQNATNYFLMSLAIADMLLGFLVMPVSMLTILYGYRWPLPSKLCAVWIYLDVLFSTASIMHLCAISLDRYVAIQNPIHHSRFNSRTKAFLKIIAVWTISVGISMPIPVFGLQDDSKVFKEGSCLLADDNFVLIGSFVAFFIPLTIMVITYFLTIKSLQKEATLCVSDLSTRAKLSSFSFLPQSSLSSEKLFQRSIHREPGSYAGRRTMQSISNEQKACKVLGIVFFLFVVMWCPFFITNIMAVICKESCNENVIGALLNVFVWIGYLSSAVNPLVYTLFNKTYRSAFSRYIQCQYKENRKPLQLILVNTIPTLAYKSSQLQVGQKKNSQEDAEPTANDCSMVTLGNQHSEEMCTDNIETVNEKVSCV
MC4R ag barr: agonists of human melanocortin 4 receptor (MC4R) beta-arrestin. U2OS MC4R beta-arrestin complementation, luminescence; percent of melanotan II response, DMSO zero. activation, % at 8.9 µM. 360,000 tested, 0.98% active. AID 540308;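 active = activation above a per-plate cutoff, the mean activation of sample wells on that plate plus 3 SD, cut at about 8% in these data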
TAAR1 antag: human TAAR1 antagonism. CHO RD-HGA16 TAAR1, Fluo-8 calcium fluorescence, antagonist. inhibition, % at 3 µM. Q96RJ0. 360,000 tested, 1.5% active;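 active = inhibition above a per-plate cutoff, the mean inhibition of test compounds on that plate plus 3 SD, cut at about 49% in these data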;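 also: 0% = DMSO plus EC80 beta-PEA response and 100% = DMSO alone without agonist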
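Assay system: CHO-derived RD-HGA16 cells stably expressing human TAAR1 plus Gα16. Timing: 140 s kinetic read after compound, 140 s after agonist. Technique: kinetic Fluo-8 calcium fluorescence measurement. Measure: % inhibition of agonist calcium response.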
MOR ag counter: counter-screen for mouse HTR2A agonists: human mu opioid receptor agonists; activation, % at 9.3 µM; shares compounds with m5-HT2A agonist; 2,300 tested, 5.3% active; U2OS OPRM1 beta-arrestin PathHunter, luminescence; DMSO 0%, DAMGO 9.3 µM 100%;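 active = mean activation above the mean of DMSO-only wells plus 3 SD, cut at about 0.5% in these data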
m5-HT2A ag conf: mouse HTR2A agonism confirmed; 2,300 tested, 19% active; CHO-K1 PathHunter beta-arrestin recruitment, luminescence; DMSO 0%, 30 µM serotonin 100%; shares compounds with m5-HT2A agonist; activation, % at 7.6 µM;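 active = mean activation across triplicates above the hit threshold derived in the original primary screen, cut at about 15% in these data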
Starred values were filed as active, the others as inactive; nt = no result shown.

SMILES	TAAR1 agonist	B2AR ag	MC4R antag cAMP	m5-HT2A agonist	MC4R ag barr	TAAR1 antag	MOR ag counter	m5-HT2A ag conf
NS(=O)(=O)c1ccc(CCNC(=O)CCCOc2ccccc2)cc1	4	-7	-3	1	2	-3	nt	nt
CCN1C[C@@H]2[C@@H]3C(=O)N(Cc4ccccc4)C(=O)[C@@H]3[C@](CC)(C1=O)N2C(=O)c1ccc(Cl)cc1	12	nt	nt	nt	nt	3	nt	nt
COc1cccc(/C=C2\SC(=S)N(CCCC(=O)Nc3ccc(C(=O)O)cc3)C2=O)c1	4	9	-1	-1	-4	-19	nt	nt
COc1cccc(-c2nc(-c3cccc(C)c3)nc3cc(Cl)ccc23)c1	-1	nt	nt	17*	nt	-3	0	-1
CC(C)[C@@H](C)/C=C/[C@@H](C)[C@H]1CC[C@@H]2[C@]1(C)CCC1[C@]23C=C[C@]2(C[C@@H](O)CC[C@]12C)N(c1cnccn1)O3 (some centres not stated)	2	nt	nt	nt	nt	-11	nt	nt
COCCNc1nc2c(c(=O)[nH]c(=O)n2C)n1CCCc1ccccc1	0	3	2	7	0	4	nt	nt
CS(=O)(=O)N1CCCCC1c1cc(C(=O)NCc2ccc(Cl)c(Cl)c2)no1 (configuration not stated)	2	nt	-2	-7	-2	1	nt	nt
Clc1ccccc1CN1CCN(c2ncccn2)CC1	1	0	0	28*	2	-14	0	98*
Cc1c[nH]c2ccccc12	nt	0	-6	6	-1	nt	nt	nt
CC(O)/C=C/c1ccc2ccccc2n1 (configuration not stated)	10	1	3	19*	-1	11	0	1
O=C(CSc1ncccn1)N1CCc2ccccc2C1	7	-3	4	-2	-2	7	nt	nt
COc1ccc(C2CC3(CC(C)(C)NC(=S)N3)Oc3cc(O)cc(C)c32)cc1 (configuration not stated)	1	4	13	1	0	2	nt	nt
COc1cc2c3nnc(-c4ccc(F)cc4)c-3cn(Cc3ccc(F)cc3)c2cc1OC	3	18	13	18*	1	-7	0	15*
CCCc1cc(=O)[nH]c(SCC(=O)N2c3ccccc3CC2C)n1 (configuration not stated)	0	5	7	14*	-2	-13	0	-4
Cc1cnc(=O)[nH]c1SCC(=O)Nc1nccs1	0	-2	2	15*	-2	-18	-1	-3
CC(C)(C)N=C1SCC(C)(/C=N/O)S1 (configuration not stated)	1	2	5	17*	1	-5	-1	-2
COC(=O)c1ccsc1NS(C)(=O)=O	2	nt	nt	nt	nt	-4	nt	nt
FC(F)(F)c1ccccc1CN1CCCc2nc(-c3ccc(Br)cc3)ccc21	-1	nt	nt	nt	nt	-28	nt	nt
CCOC(=O)C1(CC2CC2)CCN(Cc2cc(Cl)c(O)c(OC)c2)CC1	5	-2	-2	20*	-2	0	0	-4
Cc1nc2ccccc2c(=O)n1/N=C/c1cccnc1	1	2	0	15*	1	9	-1	-1
Nc1cc(=O)[nH]c(SCC(=O)NCCC2=CCCCC2)n1	14	-8	-4	-1	-1	-2	nt	nt
